Laboratory results reported in article PMC9294072 (ACS chemical biology, 2022).
Where no end group is shown, it is not given here. [ ]: non-standard residue; d: D form. Arg(Me2a) = CN(C)C(=N)NCCC[C@H](N)C(=O)O; Arg(Me2s) = CN=C(NC)NCCC[C@H](N)C(=O)O; pS = N[C@@H](COP(=O)(O)O)C(=O)O

The substances below were run against T1, hNatD (Homo sapiens, UniProt Q86UY6) (assay: Continuous fluorescence-based acetylation assay). Conditions: G4V relative to G4D.
Assay type: biochemical
Outline: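 hNatD activity monitored continuously by fluorescence at 25 °C. All components except peptide were preincubated for 10 min, then the reaction was started with varying peptide concentrations. For AcCoA characterization, the peptide substrate was fixed at 50 μM. Readings were taken at 400–415 nm and 460–485 nm. Signal was converted to CoA via a standard curve, and initial velocities were fit to Michaelis-Menten or substrate-inhibition models. Run at least in duplicate.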
With “G4V: oncohistone H4/H2A pentapeptide with G4V mutation (SGRVK-NH2)” the “fold higher kcat/Km for G4V than G4D” value was 7 fold.

Same assay, conditions: H2A peptide vs H4 peptide of the same length
For “H2A-12: C-terminal truncated H2A synthetic peptide, 12 residues (SGRGKQGGKARA-NH2; UniProt P0C0S8 2-13, looked up, fragment)”, the “fold reduction in kcat/Km compared to corresponding H4 peptides” value was “about 4 fold”.

Same assay, conditions: SMARCD2-derived pentapeptide vs H4-5 (also H2A-5)
With SGRGA the “fold difference in kcat and kcat/Km compared to H4-5” value was “less than 2 fold”.

Same assay, conditions: fluorescence assay; compared to H4-5
For “H4K5ac: H4 pentapeptide with Lys5 acetylation (SGRGK(Ac)-NH2)”, the “kinetic parameters relative to unmodified H4-5 (in words)” value was “comparable kinetic parameters”.

Same assay, conditions: normalized to wild-type H4-5; fluorescence assay
In the case of “G2E: oncohistone H4/H2A pentapeptide with G2E mutation (SERGK-NH2)”, the “fold decrease in kcat compared to H4-5” value is reported as 3 fold. “G4D: oncohistone H4/H2A pentapeptide with G4D mutation (SGRDK-NH2)” was tested, and the “fold decrease in kcat compared to H4-5” value was “less than 2 fold”. For “G4S: oncohistone H4/H2A pentapeptide with G4S mutation (SGRSK-NH2)”, the “fold decrease in kcat compared to H4-5” value was 7 fold and the “fold reduction in kcat/Km compared to H4-5” value (shortened to “fold reduction … to H4-5”) was 17 fold. In the case of “G4V: oncohistone H4/H2A pentapeptide with G4V mutation (SGRVK-NH2)”, the “fold decrease in kcat compared to H4-5” value is reported as “less than 2 fold”. For “H4R3me1: H4 pentapeptide with Arg3 monomethylation (SG[Rme1]GK-NH2; UniProt P62805 2-6, looked up, fragment)”, the “fold reduction … to H4-5” value was 3.6 fold. For “H4R3me2a: H4 pentapeptide with Arg3 asymmetric dimethylation (SG[Arg(Me2a)]GK-NH2; UniProt P62805 2-6, looked up, fragment)”, the “fold reduction … to H4-5” value was 8 fold. For “H4R3me2s: H4 pentapeptide with Arg3 symmetric dimethylation (SG[Arg(Me2s)]GK-NH2)”, the “fold reduction … to H4-5” value was 17 fold. “H4pS1: H4 pentapeptide with Ser1 phosphorylation ([pS]GRGK-NH2)” was tested, and the “fold decrease in kcat compared to H4-5” value was 2.3 fold and the “fold reduction … to H4-5” value was “over 100 fold”. “R3H: oncohistone H4/H2A pentapeptide with R3H mutation (SGHGK-NH2)” was tested, and the “fold decrease in kcat compared to H4-5” value was 1.5 fold and the “fold reduction … to H4-5” value was 6.5 fold. For “R3Q: oncohistone H4/H2A pentapeptide with R3Q mutation (SGQGK-NH2)”, the “fold decrease in kcat compared to H4-5” value was 3 fold and the “fold reduction … to H4-5” value was 200 fold. With “S1L: oncohistone H4/H2A pentapeptide with S1L mutation (LGRGK-NH2)” the “fold decrease in kcat compared to H4-5” value was 5 fold.

What follows are substances tested against T1, hNatD (assay: MALDI-MS acetylation assay). Conditions: relative to wild-type H4-5.
Assay type: biochemical
Outline: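 Human NatD 50 nM with 50 µM AcCoA in 25 mM HEPES, 150 mM NaCl, pH 7.5, 25 °C. Reaction started by adding peptide in 2-fold dilutions. Cysteine peptides were pre-reduced with DTT and diluted in buffer containing 10 mM DTT. Timed aliquots were quenched 1:1 in 0.1% TFA and spotted with CHCA for MALDI-MS of acetylated product. Initial slopes were fitted to Michaelis-Menten or substrate-inhibition models, in duplicate.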
With CGRGK [S1C] the “fold reduction … to H4-5” value was ~ 100 fold. In the case of “S1F: oncohistone H4/H2A pentapeptide with S1F mutation (FGRGK-NH2)”, the “fold reduction … to H4-5” value is reported as “over 1,000 fold”. With SGCGK [R3C] the “fold reduction … to H4-5” value was 17 fold.
